According to ChEMBL document CHEMBL1157467, “Discovery of nonsteroidal 17beta-hydroxysteroid dehydrogenase 1 inhibitors by pharmacophore-based screening of virtual compound libraries” (J Med Chem, 2008):
Activity calls are given as the source filed them. The rule behind the calls is not given here.

What was measured:
[1] = biological target: T1, 17-beta-hydroxysteroid dehydrogenase type 1 (Homo sapiens) (UniProt P14061); assay: Inhibition of human recombinant 17beta-HSD1 expressed in HEK293 cell lysate assessed as conversion of radiolabeled estrone to estradiol at 20 uM; assay type: cell-free; set-up: scale not given: the % may be the effect or the level left
T1 sequence (whole entry): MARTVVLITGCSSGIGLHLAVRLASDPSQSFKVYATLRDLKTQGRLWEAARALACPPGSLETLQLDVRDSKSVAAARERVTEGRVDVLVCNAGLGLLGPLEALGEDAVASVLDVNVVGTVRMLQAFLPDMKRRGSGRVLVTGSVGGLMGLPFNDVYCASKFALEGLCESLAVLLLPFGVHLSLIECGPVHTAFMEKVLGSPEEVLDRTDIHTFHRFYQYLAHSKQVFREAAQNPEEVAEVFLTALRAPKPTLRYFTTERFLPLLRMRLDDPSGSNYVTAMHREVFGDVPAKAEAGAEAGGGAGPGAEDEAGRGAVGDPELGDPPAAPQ
Procedure, shortened: (§1)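 HEK-293 cells transiently transfected with human 17β-HSD1 by calcium phosphate were harvested 48 h later, and the pellets were frozen at -70 °C. Pellets were resuspended in 50 mM potassium phosphate, 20% glycerol and 1 mM EDTA. Conversion of 200 nM radiolabeled estrone to estradiol was measured immediately with 500 µM NADPH. […] DMSO was ≤0.1%. Values are mean ± SD from three independent experiments.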

[2] = biological target: T2, 17-beta-hydroxysteroid dehydrogenase type 1 (Homo sapiens, UniProt P14061); assay: Inhibition of human recombinant 17beta-HSD1 expressed in HEK293 cell lysate assessed as conversion of radiolabeled estrone to estradiol; assay type: cell-free; procedure, shortened: as §1
T2 sequence (P14061 whole entry): T1 sequence (whole entry)

[3] = biological target: T3, 17-beta-hydroxysteroid dehydrogenase type 2 (Homo sapiens) (UniProt P37059); assay: Inhibition of human recombinant 17beta-HSD2 expressed in HEK293 cell lysate assessed as conversion of radiolabeled estrone to estradiol at 40 uM; assay type: cell-free; set-up: scale not given: the % may be the effect or the level left
T3 sequence (whole entry): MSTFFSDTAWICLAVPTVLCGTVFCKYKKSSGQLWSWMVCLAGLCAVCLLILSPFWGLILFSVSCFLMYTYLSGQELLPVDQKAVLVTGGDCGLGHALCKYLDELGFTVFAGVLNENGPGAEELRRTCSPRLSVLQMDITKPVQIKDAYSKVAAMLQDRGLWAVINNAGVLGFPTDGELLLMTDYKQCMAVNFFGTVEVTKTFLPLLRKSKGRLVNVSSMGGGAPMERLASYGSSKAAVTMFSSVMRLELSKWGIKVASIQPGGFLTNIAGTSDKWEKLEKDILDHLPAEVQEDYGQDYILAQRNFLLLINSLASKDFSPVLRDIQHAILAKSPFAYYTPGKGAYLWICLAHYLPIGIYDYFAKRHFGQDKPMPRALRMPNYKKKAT

[4] = biological target: T4, 11-beta-hydroxysteroid dehydrogenase 1 (Homo sapiens, UniProt P28845); assay: Inhibition of human recombinant 11beta-HSD1 expressed in HEK293 cell lysate assessed as conversion of radiolabeled estrone to estradiol at 20 uM; assay type: cell-free; set-up: scale not given: the % may be the effect or the level left
Target sequence in this assay (P28845 whole entry, looked up): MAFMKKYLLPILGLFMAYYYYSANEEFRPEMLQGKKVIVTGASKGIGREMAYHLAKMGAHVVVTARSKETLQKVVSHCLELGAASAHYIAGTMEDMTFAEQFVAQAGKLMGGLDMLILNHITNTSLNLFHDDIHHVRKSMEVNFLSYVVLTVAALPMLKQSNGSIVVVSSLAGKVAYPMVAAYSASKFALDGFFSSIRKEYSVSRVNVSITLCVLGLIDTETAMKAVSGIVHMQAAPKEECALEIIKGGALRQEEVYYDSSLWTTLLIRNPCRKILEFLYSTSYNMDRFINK

[5] = biological target: T3, 17-beta-hydroxysteroid dehydrogenase type 2 (Homo sapiens); assay: Inhibition of human recombinant 17beta-HSD2 expressed in HEK293 cell lysate assessed as conversion of radiolabeled estrone to estradiol at 20 uM; assay type: cell-free; set-up: scale not given: the % may be the effect or the level left
[6] = biological target: T5, Aldo-keto reductase family 1 member C3 (Homo sapiens) (UniProt P42330); assay: Inhibition of human recombinant 17beta-HSD5 expressed in intact HEK293 cells assessed as conversion of androstenedione to testosterone at 20 uM after 24 hrs; assay type: cell-based; set-up: scale not given: the % may be the effect or the level left
T5 sequence (whole entry): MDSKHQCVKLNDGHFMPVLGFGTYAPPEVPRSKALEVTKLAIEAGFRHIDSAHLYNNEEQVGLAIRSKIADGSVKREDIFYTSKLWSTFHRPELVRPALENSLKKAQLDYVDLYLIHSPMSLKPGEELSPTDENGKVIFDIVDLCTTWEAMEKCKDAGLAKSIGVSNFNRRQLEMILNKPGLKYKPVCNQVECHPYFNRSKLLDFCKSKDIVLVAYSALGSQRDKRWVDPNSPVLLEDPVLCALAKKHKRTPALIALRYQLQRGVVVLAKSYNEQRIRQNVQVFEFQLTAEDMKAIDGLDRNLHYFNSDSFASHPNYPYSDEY
Procedure, shortened: (§2)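 17β-HSD3 or 17β-HSD5 was transiently expressed in HEK-293 cells. Conversion of androstenedione to testosterone was measured in intact cells without added cofactor. Compounds were tested at 20 µM, with final DMSO ≤0.1%. Values are mean ± SD from three independent experiments.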

[7] = biological target: T6, 17-beta-hydroxysteroid dehydrogenase type 3 (Homo sapiens) (UniProt P37058); assay: Inhibition of human recombinant 17beta-HSD3 expressed in intact HEK293 cells assessed as conversion of androstenedione to testosterone at 20 uM; assay type: cell-based; set-up: scale not given: the % may be the effect or the level left; procedure, shortened: as §2
T6 sequence (whole entry): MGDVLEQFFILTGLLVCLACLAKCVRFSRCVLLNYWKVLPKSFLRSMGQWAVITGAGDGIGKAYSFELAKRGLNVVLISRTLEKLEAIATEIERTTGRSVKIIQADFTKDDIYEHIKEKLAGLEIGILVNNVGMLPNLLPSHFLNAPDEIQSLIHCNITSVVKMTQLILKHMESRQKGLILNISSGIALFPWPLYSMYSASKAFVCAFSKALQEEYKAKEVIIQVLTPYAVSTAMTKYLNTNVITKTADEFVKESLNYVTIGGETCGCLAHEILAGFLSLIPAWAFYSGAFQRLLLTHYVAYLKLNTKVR

[8] = biological target: T7, 17-beta-hydroxysteroid dehydrogenase type 2 (Homo sapiens, UniProt P37059); assay: Inhibition of human recombinant 17beta-HSD2 expressed in HEK293 cell lysate assessed as conversion of radiolabeled estrone to estradiol; assay type: cell-free
T7 sequence (P37059 whole entry): T3 sequence (whole entry)

[9] = biological target: T4, 11-beta-hydroxysteroid dehydrogenase 1; assay: Inhibition of human recombinant 11beta-HSD1 expressed in HEK293 cell lysate assessed as conversion of radiolabeled estrone to estradiol; assay type: cell-free
Target sequence in this assay (P28845 whole entry): as the sequence (P28845 whole entry, looked up) above

Row | Compound | Activity [1] [%] | IC50 [2] [µM] | Activity [3] [%] | Activity [4] [%] | Activity [5] [%] | Activity [6] | Activity [7] [%] | Ki [2] [µM] | IC50 [8] [µM] | IC50 [9] [µM]
1 | O=S1OCC2C(CO1)C1(Cl)C(Cl)=C(Cl)C2(Cl)C1(Cl)Cl (stereo not drawn) [ENDOSULFAN] | 25 | 48.2 | 51.1 |  |  |  |  |  |  | 
2 | Cc1cc(OCCOc2ccc(N)cc2)ccc1N1C(N)=NC(N)=NC1(C)C | 84 |  |  | 99 | 59 | inactive | 99 |  |  | 
3 | C[C@]12CC[C@@H]3c4ccc(O)cc4CC[C@H]3[C@@H]1C[C@H](CCCCCCCCC(=O)OC[C@H]1O[C@@H](n3cnc4c(N)ncnc43)[C@H](O)[C@@H]1O)[C@@H]2O |  |  |  |  |  |  |  | 0.003 |  | 
4 | O=c1c(O)c(-c2ccc(O)c(O)c2)oc2cc(O)cc(O)c12 [QUERCETIN] | 65 |  | 6.07 |  |  |  |  |  | 1.54 | 
5 | O=C1CC(c2ccccc2)Oc2ccccc21 (stereo not drawn) | 110 |  | 70.7 |  |  |  |  |  |  | 
6 | O=c1cc(-c2ccc(O)cc2)oc2cc(O)cc(O)c12 [APIGENIN] | 10 | 0.71 | 25.2 |  |  |  |  |  | > 20 | 
7 | O=c1cc(-c2ccccc2)oc2cc(O)cc(O)c12 | 34 |  | 32.8 |  |  |  |  |  |  | 
8 | O=c1c(-c2ccc(O)cc2)coc2cc(O)cc(O)c12 [GENISTEIN] | 17 | 2.21 | 15.7 |  |  |  |  |  |  | 
9 | COc1ccc([C@@H]2CC(=O)c3c(O)cc(O)cc3O2)cc1O | 44 |  | 36.4 |  |  |  |  |  |  | 
10 | O=C1CC(c2ccccc2O)Oc2ccccc21 (stereo not drawn) | 95 |  | 50.7 |  |  |  |  |  |  | 
11 | Cc1cc2c(C(C)C)c(O)c(O)c(C=O)c2c(O)c1-c1c(C)cc2c(C(C)C)c(O)c(O)c(C=O)c2c1O | 60 |  | 64.8 |  |  |  |  |  |  | 
12 | O=c1c(O)c(-c2ccc(O)cc2)oc2cc(O)cc(O)c12 [KAEMPFEROL] | 13 | 1.05 | 4.83 |  |  |  |  |  | 0.36 | 
13 | CCOc1cc(/C=N/NC(N)=O)c(Br)c(Br)c1OCC(=O)Nc1ccc(C)cc1 | 16 | 5.7 |  | 70 | 76 | inactive | 96 |  |  | > 50
14 | Cc1cc(-c2ccc(NS(=O)(=O)c3ccccc3)c(C)c2)ccc1NS(=O)(=O)c1ccccc1 | 64 |  |  | 101 | 56 | inactive | 92 |  |  | 
15 | O=C1CC(c2ccccc2)Oc2ccc(O)cc21 (stereo not drawn) | 102 |  | 42.5 |  |  |  |  |  |  | 
16 | O=C1C[C@@H](c2ccc(O)cc2)Oc2cc(O)cc(O)c21 [NARINGENIN] | 17.2 | 4.96 | 12.6 |  |  |  |  |  | 14.4 | 
17 | O=C1CC(c2ccc(O)cc2)Oc2ccccc21 (stereo not drawn) | 99 |  | 63.6 |  |  |  |  |  |  | 

Row | Compound | Activity [1] [%] | IC50 [2] [µM] | Activity [3] [%] | Activity [4] [%] | Activity [5] [%] | Activity [6] | Activity [7] [%] | Ki [2] [µM] | IC50 [8] [µM] | IC50 [9] [µM]
18 | COc1c2c(cc3c1C1Oc4c(ccc(O)c4CC=C(C)C)C1CO3)OC(C)(C)C=C2 (stereo not drawn) | 54 | 19 |  | 96 | 86 | inactive | 55 |  |  | 
19 | Cc1c(/C=N/N=C2\CC[C@H]3[C@@H]4CCc5cc(O)ccc5[C@H]4CC[C@]23C)cnn1C | 34 | 33 |  | 81 | 63 | inactive | 75 |  |  | 
20 | Cc1ccc(S(=O)(=O)N/N=C2\C=C[C@H]3[C@@H]4CC=C5C[C@@H](O)CC[C@]5(C)[C@H]4CC[C@]23C)cc1 | 63 | 47 |  | 9 | 97 | 45% | 69 |  |  | 3.8
21 | CCCCN(C)C(=O)CCCCCS[C@@H]1C[C@@H]2[C@H](CC[C@]3(C)[C@@H](O)CC[C@@H]23)c2ccc(O)cc21 |  | 0.17 |  |  |  |  |  |  |  | 
22 | CC1(C)[C@@H](O)CC[C@]2(C)[C@H]3C(=O)C=C4[C@@H]5C[C@@](C)(C(=O)O)CC[C@]5(C)CC[C@@]4(C)[C@]3(C)CC[C@@H]12 | 53 |  | 24.5 |  |  |  |  |  |  | 
23 | CCCCC(=O)Nc1sc2c(c1C(=O)OCC)CCC(/C=N/O)=C2Cl | 76 |  |  | 106 | 48 | inactive | 89 |  |  | 
24 | O=c1c(-c2ccc(O)cc2)coc2cc(O)ccc12 | 35 |  | 58.3 |  |  |  |  |  |  | 
25 | CCOc1cc(/C=N/NC(=O)c2ccccn2)c(Br)c(Br)c1O | 88 |  |  | 68 | 55 | inactive | 95 |  |  | 
26 | Cc1cc(/C=N/NC(=O)C(O)(c2ccccc2)c2ccccc2)c(C)n1-c1ccc(O)cc1 | 73 |  |  | 90 | 113 | inactive | 76 |  |  | 
27 | C[C@]12CC[C@@H]3c4ccc(OC5CCCCO5)cc4CC[C@H]3[C@@H]1CC[C@@H]2O (stereo partly drawn) | 74 |  |  | 365 | 90 | inactive | 57 |  |  | 20
28 | CCOc1cc(CNC2C(C)=NN=C2S)cc(Br)c1OCC(=O)NC1CCCCC1 (stereo not drawn) | 70 |  |  | 16 | 105 | inactive | 19 |  |  | 6.2
29 | COc1ccc(-c2coc3cc(O)cc(O)c3c2=O)cc1 [BIOCHANIN] | 45 |  | 10.1 |  |  |  |  |  | 9.9 | 
30 | COC(C(=O)Nc1ccc(-c2ccc(NC(=O)C(OC)c3ccccc3)c(C)c2)cc1C)c1ccccc1 (stereo not drawn) | 84 |  |  | 110 | 59 | inactive | 96 |  |  | 
31 | O=S(=O)(Nc1ccccc1)c1ccc2c(c1)Cc1cc(S(=O)(=O)Nc3ccccc3)ccc1-2 | 75 |  |  | 56 | 76 | inactive | 80 |  |  | 
32 | CCOP(=O)(Nc1ccc2c(c1)Cc1c-2cc(Cl)c(NC(C)=O)c1Cl)OCC | 90 |  |  | 87 | 79 | 84% | 86 |  |  | 
33 | O=c1cc(-c2ccccc2)oc2cc(O)ccc12 [7-HYDROXYFLAVONE] | 16 | 5.25 | 23.1 |  |  |  |  |  | > 20 | 
34 | O=c1cc(-c2ccccc2)oc2ccccc12 | 94 |  | 63.9 |  |  |  |  |  |  | 
